pIC50: −log10 of the molar value.
Experiments:
Vero = test: Cytotoxicity against african green monkey Vero cells; assay type: cell-based; conditions: Chlorocebus sabaeus
[1] = test system: Plasmodium vinckei petteri; test: Antiplasmodial activity Plasmodium vinckei petteri infected in CD mouse assessed as survival of infected mouse at 1 mg/kg/day, ip administered from day 0 to day 3 and measured on day 4 (reference value: 9.5 days); assay type: functional; conditions: route intraperitoneal
[2] = test system: Plasmodium vinckei petteri; test: Antiplasmodial activity Plasmodium vinckei petteri infected in ip dosed CD mouse assessed as suppression of parasitaemia administered from day 0 to day 3 and measured on day 4 by Giemsa staining; assay type: functional
In short: (§1)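 Female CD mice (mean weight 20 2 g) were infected on day 0 with 10⁶ P. vinckei petteri-infected red cells in RPMI. Groups of five received drug intraperitoneally daily from day 0 to 3. On day 4, parasitaemia was counted on Giemsa-stained smears (at least 5000 erythrocytes). Inhibition % = (control − treated)/control × 100, with RPMI-only mice as controls. ED₅₀ was taken as the dose giving 50% inhibition.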

[3] = test system: Plasmodium vinckei petteri; test: Antiplasmodial activity Plasmodium vinckei petteri infected in CD mouse assessed as survival of infected mouse at 10 mg/kg/day, ip administered from day 0 to day 3 and measured on day 4 (reference value: 9.5 days); assay type: functional; conditions: route intraperitoneal
[4] = test system: Plasmodium vinckei petteri; test: Antiplasmodial activity Plasmodium vinckei petteri infected in CD mouse assessed as suppression of parasitaemia at 10 mg/kg/day, ip administered from day 0 to day 3 and measured on day 4 by Giemsa staining relative to control; assay type: functional; conditions: route intraperitoneal; in short: as §1
[5] = test system: Plasmodium vinckei petteri; test: Antiplasmodial activity Plasmodium vinckei petteri infected in CD mouse assessed as suppression of parasitaemia at 1 mg/kg/day, ip administered from day 0 to day 3 and measured on day 4 by Giemsa staining relative to control; assay type: functional; conditions: route intraperitoneal; in short: as §1
[6] = test system: Plasmodium vinckei petteri; test: Antiplasmodial activity Plasmodium vinckei petteri infected in CD mouse assessed as suppression of parasitaemia at 5 mg/kg/day, ip administered from day 0 to day 3 and measured on day 4 by Giemsa staining relative to control; assay type: functional; conditions: route intraperitoneal; in short: as §1
Plasmodium falciparum [7] = test: Antiplasmodial activity against chloroquine-resistant Plasmodium falciparum FcM29 assessed as [3H]hypoxanthine incorporation after 48 hrs; assay type: functional, organism-based
In short: (§2)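 P. falciparum was cultured per Trager–Jensen with modifications and synchronised by magnetic concentration plus 5% sorbitol lysis. Cultures, mostly at ring stage, were exposed to increasing drug dilutions in triplicate for 48 h. Growth was measured by [³H]-hypoxanthine incorporation to give IC₅₀. Values are means of two independent experiments run in triplicate.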

Mus musculus = test: Toxicity in CD mouse infected with Plasmodium venckei petteri at 10 mg/kg/day, ip administered from day 0 to day 3; assay type: organism-based; parameters: route intraperitoneal; conditions: in vivo
In short: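 CD female mice infected with 10⁶ P. vinckei petteri-infected red cells were given drug ip daily on days 0–3 and observed for signs of acute toxicity. Survival was followed for 13 days post-infection.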

Plasmodium falciparum [8] = test: Antiplasmodial activity against chloroquine-resistant Plasmodium falciparum FcB1/Columbia assessed as [3H]hypoxanthine incorporation after 48 hrs; assay type: functional, organism-based; in short: as §2
[9] = Selectivity ratio of IC50 for african green monkey Vero cells to IC50 for […] Plasmodium falciparum FcB1/ Columbia; assay type: ADME, cell-based; conditions: read-out: Ratio IC50
In short: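 Selectivity index = Vero IC₅₀ / FcB1 IC₅₀. Vero cells were grown as for P. falciparum but with 10% foetal calf serum in place of 5% human serum, exposed to increasing concentrations for 48 h, and growth read by [³H]-hypoxanthine incorporation against untreated wells (100%). Doxorubicin served as control.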

[10] = test system: Plasmodium vinckei petteri; test: Antiplasmodial activity Plasmodium vinckei petteri infected in CD mouse assessed as survival of infected mouse at 2.5 mg/kg/day, ip administered from day 0 to day 3 and measured on day 4 (reference value: 9.5 days); assay type: functional; conditions: route intraperitoneal
[11] = test system: Plasmodium vinckei petteri; test: Antiplasmodial activity Plasmodium vinckei petteri infected in CD mouse assessed as survival of infected mouse at 5 mg/kg/day, ip administered from day 0 to day 3 and measured on day 4 (reference value: 9.5 days); assay type: functional; conditions: route intraperitoneal
[12] = test system: Plasmodium vinckei petteri; test: Antiplasmodial activity Plasmodium vinckei petteri infected in CD mouse assessed as suppression of parasitaemia at 2.5 mg/kg/day, ip administered from day 0 to day 3 and measured on day 4 by Giemsa staining relative to control; assay type: functional; conditions: route intraperitoneal; in short: as §1
Plasmodium falciparum [13] = test: Antiplasmodial activity against chloroquine-sensitive Plasmodium falciparum 3D7 assessed as [3H]hypoxanthine incorporation after 48 hrs; assay type: functional, organism-based; in short: as §2

## CCN(CC)CCCC(C)Nc1ccnc2cc(Cl)ccc12 (configuration not stated) [CHLOROQUINE]
Vero
  pIC50: < 4.30
[1]
  MSD: 9.5 days
[2]
  ED50: 5.5 mg/kg/day
[3]
  MSD: >13 days
[4]
  inhibition in vivo at 10 mg/kg/day: 94.8%
[5]
  inhibition in vivo at 1 mg/kg/day: 3.2%

## COc1cccc2c1C(=O)c1c(O)c3c(c(O)c1C2=O)C[C@@](O)(C(=O)CO)C[C@@H]3O[C@H]1C[C@H](N)[C@H](O)[C@H](C)O1 [DOXORUBICIN]
Vero
  pIC50: 5.19

## COc1cc2c(ccc3c4cc(OC)c(OC)cc4c[n+](C)c23)cc1O.[I-] [FAGARONINE IODIDE]
[6]
  inhibition in vivo at 5 mg/kg/day: 38.1%
Plasmodium falciparum [7]
  pIC50: 8.13
Mus musculus
  Activity: Non-toxic
Plasmodium falciparum [8]
  pIC50: 7.83
[9]
  selectivity ratio: > 1400
Vero
  pIC50: < 4.68
[1]
  MSD: 8.6 days
[2]
  ED50: 6 mg/kg/day
[10]
  MSD: 11.5 days
[11]
  MSD: 10.7 days
[3]
  MSD: >13 days
[12]
  inhibition in vivo at 2.5 mg/kg/day: 27%
[4]
  inhibition in vivo at 10 mg/kg/day: 91.5%
[5]
  inhibition in vivo at 1 mg/kg/day: 4.8%
Plasmodium falciparum [13]
  pIC50: 8.12

— ChEMBL document CHEMBL2057190, “Short synthesis and antimalarial activity of fagaronine” (Bioorg Med Chem, 2012)
